# Measurements: ChEMBL document CHEMBL1770123, “SPF32629A and SPF32629B: enantioselective synthesis, determination of absolute configuration, cytotoxicity and antibacterial evaluation” (Eur J Med Chem, 2011)
# Active and inactive are the calls of the source. No cut-off for these calls is given here.
# What was measured:
# Staphylococcus aureus [1] = assay: Antimicrobial activity against Staphylococcus aureus at 500 ug/disc after 24 hrs by disc diffusion method; assay type: functional
# In short: (§1)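 Disc diffusion on 2.4% Mueller-Hinton agar inoculated with the strain. Paper discs 6 mm across were loaded with test compound and placed on the agar. Plates were incubated at 37 °C for 24 h. Read-out was the diameter of the inhibition zone in mm.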
# A549 [2] = assay: Cytotoxicity against human A549 cells assessed as cell death at 10 ug after 48 hrs by MTT assay; assay type: functional
# In short: (§2)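 A549 cells were grown in DMEM with 2 mmol L-glutamine, 10% FBS, penicillin (50 IU/mL) and streptomycin, at 37 °C and 5% CO2. 1×10^4 cells/well were plated and treated 24 h later with compound diluted in medium for 48 h. Controls were DMSO-matched and untreated wells. MTT 0.4 mg/mL in PBS was added for 4 h in the dark, then DMSO for 4 h. A540 was read and reported as % live cells relative to untreated.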
# Staphylococcus aureus [3] = assay: Antimicrobial activity against methicillin-resistant Staphylococcus aureus strain 4 TB5G at 1000 ug/disc after 24 hrs by disc diffusion method; assay type: functional; in short: as §1
# A549 [4] = assay: Cytotoxicity against human A549 cells after 48 hrs by MTT assay; assay type: functional, cell-based; details: A549, 48 h
# In short: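 A549 cells were kept in DMEM with 2 mM L-glutamine, 10% FBS, penicillin 50 IU/mL and streptomycin at 37 °C under 5% CO2. 1×10^4 cells per well were treated 24 h after seeding with compounds diluted in medium for 48 h. MTT (0.4 mg/mL in PBS) was added for 4 h in the dark, formazan was dissolved in DMSO for 4 h and absorbance read at 540 nm. Viability was expressed as % of untreated cells, and IC50 was derived.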
# Staphylococcus aureus [5] = assay: Antimicrobial activity against methicillin-resistant Staphylococcus aureus strain 1 TB3G at 1000 ug/disc after 24 hrs by disc diffusion method; assay type: functional; in short: as §1
# Staphylococcus aureus [6] = assay: Antimicrobial activity against methicillin-resistant Staphylococcus aureus strain 4 TB5G at 500 ug/disc after 24 hrs by disc diffusion method; assay type: functional; in short: as §1
# [7] = Inhibition of human elastase
# Staphylococcus aureus [8] = assay: Antimicrobial activity against Staphylococcus aureus at 1000 ug/disc after 24 hrs by disc diffusion method; assay type: functional
# [9] = test system: Staphylococcus epidermidis; assay: Antimicrobial activity against Staphylococcus epidermidis at 500 ug/disc after 24 hrs by disc diffusion method; assay type: functional
# Bacillus subtilis [10] = assay: Antimicrobial activity against Bacillus subtilis at 500 ug/disc after 24 hrs by disc diffusion method; assay type: functional
# Listeria monocytogenes [11] = assay: Antimicrobial activity against Listeria monocytogenes at 500 ug/disc after 24 hrs by disc diffusion method; assay type: functional
# Staphylococcus aureus [12] = assay: Antimicrobial activity against methicillin-resistant Staphylococcus aureus strain 2 TB4G at 1000 ug/disc after 24 hrs by disc diffusion method; assay type: functional; in short: as §1
# Salmonella typhimurium [13] = assay: Antimicrobial activity against Salmonella Typhimurium at 500 ug/disc after 24 hrs by disc diffusion method; assay type: functional, Salmonella enterica subsp. enterica serovar Typhimurium; details: Salmonella enterica, read-out: DIZ
# Escherichia coli [14] = assay: Antimicrobial activity against Escherichia coli at 1000 ug/disc after 24 hrs by disc diffusion method; assay type: functional
# Staphylococcus aureus [15] = assay: Antimicrobial activity against methicillin-resistant Staphylococcus aureus strain 1 TB3G at 500 ug/disc after 24 hrs by disc diffusion method; assay type: functional; in short: as §1
# Klebsiella pneumoniae [16] = assay: Antimicrobial activity against Klebsiella pneumoniae at 1000 ug/disc after 24 hrs by disc diffusion method; assay type: functional
# Chymase = target: T1, Chymase (Homo sapiens, UniProt P23946); assay: Inhibition of human chymase
# T1 sequence (P23946 whole entry): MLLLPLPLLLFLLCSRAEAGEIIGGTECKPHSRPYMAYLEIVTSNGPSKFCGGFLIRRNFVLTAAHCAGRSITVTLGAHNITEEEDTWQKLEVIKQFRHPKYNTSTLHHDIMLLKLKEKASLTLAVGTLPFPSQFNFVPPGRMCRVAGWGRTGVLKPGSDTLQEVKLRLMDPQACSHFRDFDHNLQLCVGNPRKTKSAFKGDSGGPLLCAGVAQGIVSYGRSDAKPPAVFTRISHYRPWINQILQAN
# [17] = test system: Staphylococcus epidermidis; assay: Antimicrobial activity against Staphylococcus epidermidis at 1000 ug/disc after 24 hrs by disc diffusion method; assay type: functional; details: read-out: DIZ
# Klebsiella pneumoniae [18] = assay: Antimicrobial activity against Klebsiella pneumoniae at 500 ug/disc after 24 hrs by disc diffusion method; assay type: functional
# A549 [19] = assay: Cytotoxicity against human A549 cells assessed as cell death at 2 ug after 48 hrs by MTT assay; assay type: functional; in short: as §2
# Listeria monocytogenes [20] = assay: Antimicrobial activity against Listeria monocytogenes at 1000 ug/disc after 24 hrs by disc diffusion method; assay type: functional
# Salmonella typhimurium [21] = assay: Antimicrobial activity against Salmonella Typhimurium at 1000 ug/disc after 24 hrs by disc diffusion method; assay type: functional, Salmonella enterica subsp. enterica serovar Typhimurium; details: Salmonella enterica, read-out: DIZ
# A549 [22] = assay: Cytotoxicity against human A549 cells assessed as cell death at 1 ug after 48 hrs by MTT assay; assay type: functional; in short: as §2
# A549 [23] = assay: Cytotoxicity against human A549 cells assessed as cell death at 25 ug after 48 hrs by MTT assay; assay type: functional; in short: as §2
# Staphylococcus aureus [24] = assay: Antimicrobial activity against methicillin-resistant Staphylococcus aureus strain 2 TB4G at 500 ug/disc after 24 hrs by disc diffusion method; assay type: functional; in short: as §1
# A549 [25] = assay: Cytotoxicity against human A549 cells assessed as cell death at 5 ug after 48 hrs by MTT assay; assay type: functional; in short: as §2
# Bacillus subtilis [26] = assay: Antimicrobial activity against Bacillus subtilis at 1000 ug/disc after 24 hrs by disc diffusion method; assay type: functional
# Escherichia coli [27] = assay: Antimicrobial activity against Escherichia coli at 500 ug/disc after 24 hrs by disc diffusion method; assay type: functional
# Bacillus subtilis [28] = assay: Antimicrobial activity against Bacillus subtilis after 24 hrs by microdilution method; assay type: functional
# In short: (§3)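 Growth was judged by turbidity, and the MIC was taken as the minimum concentration giving the lowest growth. Amikacin served as reference.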
# Salmonella typhimurium [29] = assay: Antimicrobial activity against Salmonella Typhimurium after 24 hrs by microdilution method; assay type: functional, Salmonella enterica subsp. enterica serovar Typhimurium; details: Salmonella enterica; in short: as §3
# Escherichia coli [30] = assay: Antimicrobial activity against Escherichia coli at 100 ug/disc after 24 hrs by disc diffusion method; assay type: functional; details: read-out: DIZ
# Listeria monocytogenes [31] = assay: Antimicrobial activity against Listeria monocytogenes at 100 ug/disc after 24 hrs by disc diffusion method; assay type: functional; details: read-out: DIZ
# Staphylococcus aureus [32] = assay: Antimicrobial activity against Staphylococcus aureus at 100 ug/disc after 24 hrs by disc diffusion method; assay type: functional; details: read-out: DIZ
# Bacillus subtilis [33] = assay: Antimicrobial activity against Bacillus subtilis at 100 ug/disc after 24 hrs by disc diffusion method; assay type: functional; details: read-out: DIZ
# Staphylococcus aureus [34] = assay: Antimicrobial activity against Staphylococcus aureus after 24 hrs by microdilution method; assay type: functional; in short: as §3
# [35] = test system: Staphylococcus epidermidis; assay: Antimicrobial activity against Staphylococcus epidermidis after 24 hrs by microdilution method; assay type: functional; in short: as §3
# Staphylococcus aureus [36] = assay: Antimicrobial activity against methicillin-resistant Staphylococcus aureus strain 4 TB5G at 100 ug/disc after 24 hrs by disc diffusion method; assay type: functional, organism-based
# Staphylococcus aureus [37] = assay: Antimicrobial activity against methicillin-resistant Staphylococcus aureus strain 1 TB3G at 100 ug/disc after 24 hrs by disc diffusion method; assay type: functional; details: read-out: DIZ
# Staphylococcus aureus [38] = assay: Antimicrobial activity against methicillin-resistant Staphylococcus aureus strain 1 TB3G after 24 hrs by microdilution method; assay type: functional
# In short: (§4)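 Growth was judged by turbidity. The MIC was taken as the lowest concentration giving the lowest growth.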
# Escherichia coli [39] = assay: Antimicrobial activity against Escherichia coli after 24 hrs by microdilution method; assay type: functional; in short: as §3
# Salmonella typhimurium [40] = assay: Antimicrobial activity against Salmonella Typhimurium at 100 ug/disc after 24 hrs by disc diffusion method; assay type: functional, Salmonella enterica subsp. enterica serovar Typhimurium; details: Salmonella enterica, read-out: DIZ
# Staphylococcus aureus [41] = assay: Antimicrobial activity against methicillin-resistant Staphylococcus aureus strain 2 TB4G after 24 hrs by microdilution method; assay type: functional; in short: as §4
# [42] = test system: Staphylococcus epidermidis; assay: Antimicrobial activity against Staphylococcus epidermidis at 100 ug/disc after 24 hrs by disc diffusion method; assay type: functional; details: read-out: DIZ
# Staphylococcus aureus [43] = assay: Antimicrobial activity against methicillin-resistant Staphylococcus aureus strain 2 TB4G at 100 ug/disc after 24 hrs by disc diffusion method; assay type: functional; details: read-out: DIZ
# Staphylococcus aureus [44] = assay: Antimicrobial activity against methicillin-resistant Staphylococcus aureus strain 4 TB5G after 24 hrs by microdilution method; assay type: functional; in short: as §4
# Listeria monocytogenes [45] = assay: Antimicrobial activity against Listeria monocytogenes after 24 hrs by microdilution method; assay type: functional; in short: as §3
# Klebsiella pneumoniae [46] = assay: Antimicrobial activity against Klebsiella pneumoniae after 24 hrs by microdilution method; assay type: functional; in short: as §3
# Klebsiella pneumoniae [47] = assay: Antimicrobial activity against Klebsiella pneumoniae at 100 ug/disc after 24 hrs by disc diffusion method; assay type: functional; details: read-out: DIZ
smiles,measurement,setting,value
CC(C)CC(=O)OC(c1ccccc1)c1cc(O)cc(=O)[nH]1 (racemic),diameter of the inhibition zone (DIZ),Staphylococcus aureus [1],inactive
same,Activity,A549 [2],50.21%
same,diameter of the inhibition zone (DIZ),Staphylococcus aureus [3],inactive
same,IC50,A549 [4],28 µM
same,diameter of the inhibition zone (DIZ),Staphylococcus aureus [5],inactive
same,diameter of the inhibition zone (DIZ),Staphylococcus aureus [6],inactive
same,IC50,[7],4.9 µg/mL
same,diameter of the inhibition zone (DIZ),Staphylococcus aureus [8],inactive
same,diameter of the inhibition zone (DIZ),[9],inactive
same,diameter of the inhibition zone (DIZ),Bacillus subtilis [10],inactive
same,diameter of the inhibition zone (DIZ),Listeria monocytogenes [11],inactive
same,diameter of the inhibition zone (DIZ),Staphylococcus aureus [12],inactive
same,zone of inhibition at 500 µg/disc,Salmonella typhimurium [13],7 mm
same,diameter of the inhibition zone (DIZ),Escherichia coli [14],inactive
same,diameter of the inhibition zone (DIZ),Staphylococcus aureus [15],inactive
same,diameter of the inhibition zone (DIZ),Klebsiella pneumoniae [16],inactive
same,IC50,Chymase,0.83 µM
same,zone of inhibition at 1000 µg/disc,[17],9 mm
same,diameter of the inhibition zone (DIZ),Klebsiella pneumoniae [18],inactive
same,Activity,A549 [19],25.54%
same,diameter of the inhibition zone (DIZ),Listeria monocytogenes [20],inactive
same,zone of inhibition at 1000 µg/disc,Salmonella typhimurium [21],13 mm
same,Activity,A549 [22],8.22%
same,Activity,A549 [23],74.02%
same,diameter of the inhibition zone (DIZ),Staphylococcus aureus [24],inactive
same,Activity,A549 [25],37.22%
same,diameter of the inhibition zone (DIZ),Bacillus subtilis [26],inactive
same,diameter of the inhibition zone (DIZ),Escherichia coli [27],inactive
NCC[C@H](O)C(=O)N[C@@H]1C[C@H](N)[C@@H](O[C@H]2O[C@H](CN)[C@@H](O)[C@H](O)[C@H]2O)[C@H](O)[C@H]1O[C@H]1O[C@H](CO)[C@@H](O)[C@H](N)[C@H]1O [AMIKACIN],MIC,Bacillus subtilis [28],6 µg/mL
same,MIC,Salmonella typhimurium [29],12 µg/mL
same,zone of inhibition at 100 µg/disc,Escherichia coli [30],22 mm
same,zone of inhibition at 100 µg/disc,Listeria monocytogenes [31],20 mm
same,zone of inhibition at 100 µg/disc,Staphylococcus aureus [32],20 mm
same,zone of inhibition at 100 µg/disc,Bacillus subtilis [33],21 mm
same,MIC,Staphylococcus aureus [34],50 µg/mL
same,MIC,[35],12 µg/mL
same,diameter of the inhibition zone (DIZ),Staphylococcus aureus [36],inactive
same,zone of inhibition at 100 µg/disc,Staphylococcus aureus [37],17 mm
same,MIC,Staphylococcus aureus [38],> 100 µg/mL
same,MIC,Escherichia coli [39],6 µg/mL
same,zone of inhibition at 100 µg/disc,Salmonella typhimurium [40],19 mm
same,MIC,Staphylococcus aureus [41],> 100 µg/mL
same,zone of inhibition at 100 µg/disc,[42],22 mm
same,zone of inhibition at 100 µg/disc,Staphylococcus aureus [43],19 mm
same,MIC,Staphylococcus aureus [44],> 100 µg/mL
same,MIC,Listeria monocytogenes [45],6 µg/mL
same,MIC,Klebsiella pneumoniae [46],6 µg/mL
same,zone of inhibition at 100 µg/disc,Klebsiella pneumoniae [47],21 mm
